Measurements of several laboratories.
Each line is one published result; the experiments were not run side by side.
ADORA2B: Adenosine receptor A2b (ADORA2B, Homo sapiens, UniProt P29275)
CYP3A4: Cytochrome P450 3A4 (CYP3A4, Homo sapiens, UniProt P08684)
F12: Coagulation factor XII (F12, Homo sapiens, UniProt P00748)

| SMILES | target | test | test system | conditions | measurement | value |
| --- | --- | --- | --- | --- | --- | --- |
| CC(C)=CCNc1ncnc2c1ncn2[C@@H]1O[C@H](CO)[C@@H](O)[C@H]1O | ADORA2B | G protein activation, agonist |  |  | EC50 | 84 µM |
| CO[C@]1(C(=O)N[C@@H](C)c2ccc(-n3cc(F)cn3)nc2)CC[C@H](c2nc(C)cc(Nc3cc(C)[nH]n3)n2)CC1 | CYP3A4 | enzyme activity, inhibitor | human, liver microsomes |  | Ki | 24 µM |
| O=c1cc(-c2ccc(O)cc2)oc2c([C@@H]3OC[C@H](O)[C@H](O)[C@H]3O)c(O)c([C@@H]3O[C@H](CO)[C@@H](O)[C@H](O)[C@H]3O)c(O)c12 | Calcium/calmodulin-dependent protein kinase type II subunit gamma (CAMK2G, Homo sapiens, UniProt Q13555) | enzyme activity, inhibitor |  |  | IC50 | 189 µM |
| CN(C)c1ncnc2c1ncn2[C@@H]1O[C@H](CO)[C@@H](O)[C@H]1O | ADORA2B | G protein activation, agonist |  |  | EC50 | 22 µM |
| COc1ccc(-c2cc(OCC(=O)N(C)Cc3cccnc3C)nc(-n3nc(C)cc3C)n2)cc1 | Leucyl-cystinyl aminopeptidase (LNPEP, Homo sapiens, UniProt Q9UIQ6) | enzyme activity, inhibitor, fluorescence |  |  | IC50 | 0.157 µM |
| O=c1oc(-c2cccnc2)nc2ccccc12 | F12 | enzyme activity, inhibitor, absorbance |  | pH 7.4 | IC50 | > 50 µM |
| COc1cc(O)c2c(c1)C(=O)c1cc(C)cc(O)c1C2=O | CYP3A4 | enzyme activity, inhibitor | human, liver microsomes | pH 7.4, testosterone probe | IC50 | 13.5 µM |
| O=c1oc(-c2ccco2)nc2ccccc12 | F12 | enzyme activity, inhibitor, absorbance |  | pH 7.4 | IC50 | > 50 µM |
| Oc1ccc2c(c1)CC[C@H](c1ccccc1)[C@@H]2c1ccc(OCCN2CCCC2)cc1 | Progesterone receptor (PGR, Homo sapiens, UniProt P06401) | ligand displacement, radioligand |  |  | IC50 | 0.069 µM |
